The target of test [1] is Neuronal acetylcholine receptor subunit alpha-7 (Homo sapiens, UniProt P36544). Nature of the test: Displacement of [125]iodoMLA from alpha-7 nAChR.
Test [2] concerns the target Neuronal acetylcholine receptor; alpha4/beta2 (Rattus norvegicus, UniProt P09483+P12390). Kind of test: Displacement of [3H]epibatidine from alpha4beta2 nAChR in rat cerebral cortex. It is filed as tissue-based. For orientation: Displacement assays read how much labelled ligand stays bound in the presence of the test substance.
Test [3] has as its system Mus musculus. Kind of test: Antinociceptive activity in sc dosed mouse by hotplate method. It is filed as functional. In outline: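 Mouse hot-plate at 55.0 °C, animal in 10 cm glass cylinder. Two control latencies ≥10 min apart (normal 8–12 s). End point is jumping or paw licking. Tested 5 min after sc injection across a dose range. Response as %MPE = [(test – control)/(maximum latency – control) × 100]. ED50 with 95% confidence limits by unweighted least-squares linear regression.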

Test [4] concerns Mus musculus. Nature of the test: Activity in sc dosed mouse by hypothermia test. It is filed as functional. In outline: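 Rectal temperature in mice via thermistor probe inserted 24 mm, read just before and at several times after sc injection of saline or test compound. Change from pretreatment value per mouse. Ambient 21–24 °C. ED50 with 95% confidence limits by unweighted least-squares linear regression.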

Test [5] relates to Mus musculus. Nature of the test: Antinociceptive activity in sc dosed mouse by tail-flick method. It counts as functional. In outline:
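Mouse tail-flick (D'Amour–Smith): tail exposed to heat lamp, latency to flick recorded. Control latency (2–4 s) taken per mouse before treatment, test latency after sc dosing. Response as %MPE = [(test – control)/(maximum latency – control) × 100]. ED50 with 95% confidence limits by unweighted least-squares linear regression.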
(In general: Thermal pain tests record how soon the animal reacts.)

Test [6] has as its system Mus musculus. Kind of test: Effect on locomotor activity in sc dosed mouse. It is filed as functional. In outline: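 Spontaneous activity: mice placed in individual photocell cages (28 × 16.5 cm) 5 min after sc dosing of 0.9% saline or test compound. Beam interruptions (two banks of eight cells) counted over the next 10 min.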

Neuronal acetylcholine receptor; alpha4/beta2, sequence (P09483 whole entry): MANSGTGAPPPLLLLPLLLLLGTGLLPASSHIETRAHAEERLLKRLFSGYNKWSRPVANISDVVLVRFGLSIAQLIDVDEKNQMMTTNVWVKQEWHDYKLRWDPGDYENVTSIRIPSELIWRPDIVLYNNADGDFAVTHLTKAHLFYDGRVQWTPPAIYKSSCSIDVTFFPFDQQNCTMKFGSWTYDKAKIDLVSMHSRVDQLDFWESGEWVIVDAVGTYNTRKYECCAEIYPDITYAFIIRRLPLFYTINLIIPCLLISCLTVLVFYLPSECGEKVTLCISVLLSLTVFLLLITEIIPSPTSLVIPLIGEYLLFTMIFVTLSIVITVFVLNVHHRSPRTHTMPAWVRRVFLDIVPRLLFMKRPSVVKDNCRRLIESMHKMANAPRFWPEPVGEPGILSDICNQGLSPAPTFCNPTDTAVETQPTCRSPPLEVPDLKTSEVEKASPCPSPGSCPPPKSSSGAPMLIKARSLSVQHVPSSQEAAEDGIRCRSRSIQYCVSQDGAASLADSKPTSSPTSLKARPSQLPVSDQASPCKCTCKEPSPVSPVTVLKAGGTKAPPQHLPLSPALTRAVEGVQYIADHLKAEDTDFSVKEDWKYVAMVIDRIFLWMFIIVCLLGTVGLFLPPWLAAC
Neuronal acetylcholine receptor; alpha4/beta2, sequence (P12390 whole entry): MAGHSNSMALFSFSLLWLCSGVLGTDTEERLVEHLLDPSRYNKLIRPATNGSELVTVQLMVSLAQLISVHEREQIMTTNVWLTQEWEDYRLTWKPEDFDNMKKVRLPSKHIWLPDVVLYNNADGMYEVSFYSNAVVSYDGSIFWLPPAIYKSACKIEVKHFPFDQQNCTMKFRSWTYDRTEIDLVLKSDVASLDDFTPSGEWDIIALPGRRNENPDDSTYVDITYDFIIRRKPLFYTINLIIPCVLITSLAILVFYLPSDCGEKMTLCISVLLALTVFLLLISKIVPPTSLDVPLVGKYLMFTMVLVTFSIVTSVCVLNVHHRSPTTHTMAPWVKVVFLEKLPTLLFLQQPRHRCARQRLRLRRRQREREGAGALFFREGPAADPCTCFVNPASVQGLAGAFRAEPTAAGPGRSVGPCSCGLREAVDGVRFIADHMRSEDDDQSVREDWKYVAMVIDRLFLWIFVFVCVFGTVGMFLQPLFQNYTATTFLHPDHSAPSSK
Neuronal acetylcholine receptor subunit alpha-7, sequence (P36544 whole entry): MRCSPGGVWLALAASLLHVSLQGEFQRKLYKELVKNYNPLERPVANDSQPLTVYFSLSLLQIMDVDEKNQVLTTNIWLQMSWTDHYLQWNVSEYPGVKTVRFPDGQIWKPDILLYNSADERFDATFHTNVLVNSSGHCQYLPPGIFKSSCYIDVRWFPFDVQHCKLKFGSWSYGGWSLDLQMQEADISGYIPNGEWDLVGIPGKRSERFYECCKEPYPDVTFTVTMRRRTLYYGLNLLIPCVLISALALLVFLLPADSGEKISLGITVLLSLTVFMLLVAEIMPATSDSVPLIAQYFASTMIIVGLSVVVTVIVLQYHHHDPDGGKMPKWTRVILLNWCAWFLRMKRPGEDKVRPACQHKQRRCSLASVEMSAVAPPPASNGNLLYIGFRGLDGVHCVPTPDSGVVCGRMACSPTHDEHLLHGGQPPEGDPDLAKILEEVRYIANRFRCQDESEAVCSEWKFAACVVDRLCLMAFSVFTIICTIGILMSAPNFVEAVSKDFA

Regarding `Clc1ccc([C@H]2CC3CCC2[C@@H]3NCc2ccccc2)cn1` (relative stereo), the Ki was greater than 200 nM in test [1] and greater than 1000 nM in test [2].
Regarding `Cl.Cl.Cl.N[C@H]1C2CCC1[C@@H](c1ccc(Cl)nc1)C2` (relative stereo), the results for the Ki in test [1] and in test [2] were greater than 700 nM and 8.2 nM, respectively. Further, the ED50 in the test with Mus musculus [3] is 2.9 mg/kg; in the test on Mus musculus [4] it was 3.4 mg/kg; in the test on Mus musculus [5], 4.5 mg/kg.
For `Clc1ccc([C@H]2CC3CCC2[C@H]3NCc2ccccc2)cn1` (relative stereo), the Ki was greater than 700 nM in test [1] and greater than 1000 nM in test [2].
Consider `Cl.N[C@@H]1C2CCC1[C@@H](c1ccc(Cl)nc1)C2` (relative stereo), for which the Ki is greater than 700 nM in test [1] and 10.9 nM in test [2]. The ED50 in the test with Mus musculus [3] was 4.4 mg/kg; with Mus musculus [4], 2.3 mg/kg; with Mus musculus [5] it was 4.5 mg/kg; in the test with Mus musculus [6], 1.1 mg/kg.
Turning to `Cl.Clc1ccc([C@H]2CC3CCC2N3)cn1` (some centres undefined) [EPIBATIDINE HYDROCHLORIDE], in test [1], the inhibitory constant (Ki) amounted to 198 nM. Also, the median effective dose (ED50) was found to be 0.004 mg/kg in the test with Mus musculus [3], 0.004 mg/kg in the test with Mus musculus [4], 0.006 mg/kg in the test with Mus musculus [5] and 0.001 mg/kg in the test with Mus musculus [6].
For `CN1CCC[C@H]1c1cccnc1.Cl` [NICOTINE HYDROCHLORIDE], the median effective dose (ED50) worked out at 0.65 mg/kg with Mus musculus [3], 1 mg/kg with Mus musculus [4], 1.3 mg/kg in the test with Mus musculus [5] and 0.5 mg/kg with Mus musculus [6].

Usually Ki stands for a measure of affinity in units of concentration, obtained from inhibition or displacement. Low values mean higher affinity, high ones lower affinity. As a reminder, the ED50 is the dose that gives a 50% effect, or the effect in half of the subjects.

The values above are taken from ChEMBL document CHEMBL1140300, “Synthesis and pharmacological characterization of exo-2-(2'-chloro-5-pyridinyl)-7-(endo and exo)-aminobicyclo[2.2.1]heptanes as novel epibatidine analogues” (J Med Chem, 2005).
